Data reported in ChEMBL document CHEMBL5260843 (J Med Chem, 2019).
Activity calls are given as the source filed them. The calls are words filed in the database; no cut-off is given here.

Columns and labels:
MGC-803 [1] = assay: Inhibition of cullin2 neddylation in UBC/DCN1 overactivated human MGC-803 cells at 0.3 to 10 uM incubated for 24 hrs by Western blot analysis; assay type: cell-based; conditions: dose 0.3-10 µM
In short: (§1)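 Cells in 6-well plates were exposed to compound for 24 h. MGC-803 were grown in DMEM and KYSE70 in RPMI 1640, both with 10% FBS at 37 °C and 5% CO2. Lysates were made in RIPA with protease inhibitors and quantified by BCA. 30 μg protein was run on 8% SDS-PAGE and blotted to nitrocellulose. Primary antibodies were applied overnight at 4 °C, then HRP secondaries, with ECL and film detection. GAPDH was the loading control. Run three times.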

[2] = Metabolic stability in human liver microsomes assessed as intrinsic clearance; assay type: ADME, Microsome; conditions: read-out: CLH
KYSE-70 [3] = assay: Induction of p21 accumulation in human KYSE-70 cells incubated for 24 hrs by Western blot analysis; assay type: functional, cell-based; conditions: dose 0.3-10 µM; in short: as §1
KYSE-70 [4] = assay: Induction of p27 accumulation in human KYSE-70 cells incubated for 24 hrs by Western blot analysis; assay type: functional, cell-based; conditions: dose 0.3-10 µM; in short: as §1
Cullin-4B (Homo sapiens) [5] = molecular target: Cullin-4B (Homo sapiens) (UniProt Q13620); assay: Inhibition of cullin4B neddylation in UBC/DCN1 overactivated human MGC-803 cells at 0.3 to 10 uM incubated for 24 hrs by Western blot analysis; assay type: cell-based; conditions: dose 0.3-10 µM; in short: as §1
Chain of Cullin-4B (Homo sapiens) (Q13620 whole entry): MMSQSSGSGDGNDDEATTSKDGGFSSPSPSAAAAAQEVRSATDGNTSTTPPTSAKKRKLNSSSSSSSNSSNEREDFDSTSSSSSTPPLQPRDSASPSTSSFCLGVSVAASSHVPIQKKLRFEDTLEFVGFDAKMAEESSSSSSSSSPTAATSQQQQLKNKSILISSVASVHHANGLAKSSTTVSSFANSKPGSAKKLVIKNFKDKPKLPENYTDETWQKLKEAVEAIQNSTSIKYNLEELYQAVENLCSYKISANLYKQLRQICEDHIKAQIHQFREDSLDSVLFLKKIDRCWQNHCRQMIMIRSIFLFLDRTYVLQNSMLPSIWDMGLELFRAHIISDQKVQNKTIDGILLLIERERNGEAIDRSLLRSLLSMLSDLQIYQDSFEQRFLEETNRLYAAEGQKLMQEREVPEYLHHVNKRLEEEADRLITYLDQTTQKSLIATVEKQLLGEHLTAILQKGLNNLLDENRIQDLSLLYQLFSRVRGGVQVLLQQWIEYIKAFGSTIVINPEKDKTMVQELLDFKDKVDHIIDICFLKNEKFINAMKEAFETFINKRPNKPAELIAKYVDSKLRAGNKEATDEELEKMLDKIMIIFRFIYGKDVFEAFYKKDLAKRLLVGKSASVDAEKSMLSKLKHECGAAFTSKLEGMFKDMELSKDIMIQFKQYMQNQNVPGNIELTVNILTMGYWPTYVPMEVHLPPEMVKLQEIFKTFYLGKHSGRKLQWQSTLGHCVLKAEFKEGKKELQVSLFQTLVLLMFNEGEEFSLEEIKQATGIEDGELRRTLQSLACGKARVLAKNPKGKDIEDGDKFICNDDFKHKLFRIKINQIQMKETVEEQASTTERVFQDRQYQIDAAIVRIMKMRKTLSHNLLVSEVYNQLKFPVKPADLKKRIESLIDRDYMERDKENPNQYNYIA

MGC-803 [6] = assay: Induction of p21 accumulation in human MGC-803 cells incubated for 24 hrs by Western blot analysis; assay type: functional, cell-based; conditions: dose 1-10 µM; in short: as §1
MGC-803 [7] = assay: Upregulation of NRF2 protein expression in human MGC-803 cells incubated for 24 hrs by Western blot analysis; assay type: functional, cell-based; conditions: dose 1-10 µM
In short: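 Cells were grown at 37 °C in 5% CO2 with 10% FBS, MGC-803 in DMEM and KYSE70 in RPMI 1640. They were exposed to the indicated compound concentrations for 24 h, then lysed in RIPA with protease inhibitors and quantified by BCA. 30 μg of protein was run on 8% SDS-PAGE and blotted to nitrocellulose. Primary antibody was applied overnight at 4 °C, with HRP secondary and ECL film detection. GAPDH served as the loading control; the experiment was done three times.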

KYSE-70 cell line = assay: Inhibition of cullin3 neddylation in human KYSE-70 cells incubated for 24 hrs by Western blot analysis; assay type: cell-based; conditions: dose 0.3-10 µM; in short: as §1
MGC-803 [8] = assay: Induction of ROS generation in human MGC-803 cells at 3 uM incubated for 24 hrs by DCFH-DA staining based flow cytometry analysis (reference value: 2.2%); assay type: functional
Cullin-5 (Homo sapiens) [9] = molecular target: T1, Cullin-5 (Homo sapiens) (UniProt Q93034); assay: Inhibition of cullin5 neddylation in UBC/DCN1 overactivated human MGC-803 cells at 0.3 to 10 uM incubated for 24 hrs by Western blot analysis; assay type: cell-based; conditions: dose 0.3-10 µM; in short: as §1
T1 sequence (whole entry): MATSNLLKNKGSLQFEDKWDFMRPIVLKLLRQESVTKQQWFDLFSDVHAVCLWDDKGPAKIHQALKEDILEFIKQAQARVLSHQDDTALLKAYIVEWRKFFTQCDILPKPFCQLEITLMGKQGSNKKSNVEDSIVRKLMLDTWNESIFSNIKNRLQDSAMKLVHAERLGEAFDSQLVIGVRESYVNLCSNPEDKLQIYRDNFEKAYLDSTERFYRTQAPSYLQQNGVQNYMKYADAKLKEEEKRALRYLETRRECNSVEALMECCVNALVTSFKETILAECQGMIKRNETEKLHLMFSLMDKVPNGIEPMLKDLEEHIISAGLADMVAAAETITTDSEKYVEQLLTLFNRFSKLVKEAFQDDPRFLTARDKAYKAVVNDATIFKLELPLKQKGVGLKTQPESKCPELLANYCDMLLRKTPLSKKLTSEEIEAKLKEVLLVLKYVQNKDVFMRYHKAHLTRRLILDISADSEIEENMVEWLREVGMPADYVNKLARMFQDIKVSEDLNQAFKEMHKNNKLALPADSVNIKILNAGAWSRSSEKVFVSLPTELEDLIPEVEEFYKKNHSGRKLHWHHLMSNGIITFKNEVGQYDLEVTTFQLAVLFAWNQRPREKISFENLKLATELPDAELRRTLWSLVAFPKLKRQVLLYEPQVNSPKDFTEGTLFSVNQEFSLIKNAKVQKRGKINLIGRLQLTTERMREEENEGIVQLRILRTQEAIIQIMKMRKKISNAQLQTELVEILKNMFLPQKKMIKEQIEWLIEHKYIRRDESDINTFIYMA

Cullin-5 (Homo sapiens) [10] = molecular target: T1, Cullin-5 (Homo sapiens); assay: Inhibition of cullin5 neddylation in human KYSE-70 cells at 0.3 to 10 uM incubated for 24 hrs by Western blot analysis; assay type: cell-based; conditions: KYSE-70 cell line, dose 0.3-10 µM; in short: as §1
Cullin-4B (Homo sapiens) [11] = molecular target: Cullin-4B (Homo sapiens) (UniProt Q13620); assay: Inhibition of cullin4B neddylation in human KYSE-70 cells at 0.3 to 10 uM incubated for 24 hrs by Western blot analysis; assay type: cell-based; conditions: KYSE-70 cell line, dose 0.3-10 µM; in short: as §1
[12] = Metabolic stability in rat liver microsomes assessed as half life; assay type: ADME, Microsome

Cc1cc(Sc2nnnn2CCN(C)C)n2nc(SCc3ccc(Cl)cc3)nc2n1.Cl
inhibition (MGC-803 [1]): inactive | CLint scaled [2]: > 20.9 L/h/kg | Activity (KYSE-70 [3]): Dose-Dependent Effect | Activity (KYSE-70 [4]): Dose-Dependent Effect | inhibition (Cullin-4B (Homo sapiens) [5]): inactive | Activity (MGC-803 [6]): Dose-Dependent Effect | Activity (MGC-803 [7]): Dose-Dependent Effect | inhibition (KYSE-70 cell line): Dose-Dependent Effect | Activity (MGC-803 [8]): 2.6% | inhibition (Cullin-5 (Homo sapiens) [9]): inactive | inhibition (Cullin-5 (Homo sapiens) [10]): inactive | inhibition (Cullin-4B (Homo sapiens) [11]): inactive | half-life [12]: < 5 min
